The list is not random: actives were taken first. Their share in the collection is about 2.9%.
SIRT5 block = sirtuin-5 (human) deacylase inhibition; Q9NXA8; Purified SirT5, succinyl-peptide AMC, trypsin-coupled fluorescence; inhibition, % at 15 µM; hit rate 1.1% among 330,000; in the data active means inhibition above about 15%
Target sequence (Q9NXA8 whole entry, looked up): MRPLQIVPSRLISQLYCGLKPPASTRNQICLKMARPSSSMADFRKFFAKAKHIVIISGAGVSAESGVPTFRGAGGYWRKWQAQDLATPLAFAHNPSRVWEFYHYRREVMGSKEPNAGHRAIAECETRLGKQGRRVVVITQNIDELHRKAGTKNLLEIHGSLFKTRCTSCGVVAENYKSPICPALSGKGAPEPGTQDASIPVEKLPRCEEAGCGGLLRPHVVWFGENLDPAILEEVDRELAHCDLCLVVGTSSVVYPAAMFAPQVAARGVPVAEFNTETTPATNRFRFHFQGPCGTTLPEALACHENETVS
PGC1a acetyl inh = lowers PGC1a acetylation signal in U2OS cells; hit rate 0.17% among 350,000; AlphaScreen anti-acetyl-lysine; with virally co-expressed GCN5 acetyltransferase; AID 651687; inhibition, % at 15.6 µM;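 active means every replicate shows inhibition of at least 40%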;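 further: 0% = neutral control wells and 100% = positive control wells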
DENV2 CPE = inhibitors of DENV2 cytopathic effect; DENV2-infected cells, cytopathic effect rescue, plate reader; CPE inhibition, % at 9.99 µM; hit rate 1.7% among 350,000; AID 651640; in the data active means CPE inhibition above about 20%, passing the limit was not always enough; tested in BHK-21 cells;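 further: 0% = median of neutral control wells and 100% = median of positive control wells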
S100A4 MyoIIA = blocks human S100A4 binding to myosin IIA peptide; hit rate 0.14% among 360,000; P26447; inhibition, % at 10.7 µM; S100A4/TAMRA-MyoIIA peptide fluorescence polarization;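 active means mean inhibition of at least 70% across replicates, with every replicate also reaching that level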
Target sequence (P26447 whole entry, looked up): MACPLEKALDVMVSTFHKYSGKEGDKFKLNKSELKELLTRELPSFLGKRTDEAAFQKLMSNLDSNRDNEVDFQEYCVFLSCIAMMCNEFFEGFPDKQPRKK
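assay system = human S100A4 monomer with TAMRA-labelled myosin IIA peptide | also added = labelled myosin peptide probe, 5 nM | incubation = 5 min between mix addition and reading | control set = DMSO and TFP controls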
Statin myotox sup = suppressors of simvastatin-induced myotoxicity in C2C12 myotubes. ATP luminescence, 48 h; scaled: DMSO 0, geranylgeraniol control 100. rescue of ATP level, % at 7.49 µM. hit rate 0.78% among 330,000;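 active means mean ATP rescue above about 67%, or every replicate alone reaching that limit, limit read from the data, passing the limit was not always enough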;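 further: myotubes were challenged with 10 µM simvastatin during compound exposure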
* hit, by the source's call; ? = inconclusive; · = no result given.

SMILES	SIRT5 block	PGC1a acetyl inh	DENV2 CPE	S100A4 MyoIIA	Statin myotox sup
O=C(O)C1=C[C@@H](C2CCCC2)C[C@@H](OCCCCO)O1	-2	5	8	10	·
O=C(C[C@H]1C[C@@H]2c3cc(NC(=O)c4ccc5c(c4)OCO5)ccc3O[C@@H]2[C@H](CO)O1)NCc1ccc(Cl)cc1	4	-7	5	-1	14
C[C@@H]1CCCCO[C@H](CN(C)C)[C@H](C)CN([C@H](C)CO)C(=O)c2cc(NC(=O)c3ccncc3)ccc2O1	-1	0	34*	2	5
COC(=O)c1ccc(-c2noc(CN3CCCC(CNC(C)=O)C3)n2)cc1 (centres undefined)	35*	2	1	2	-4
Cc1ccc(NC(=S)N(CCN(C)C)Cc2cc3cccc(C)c3[nH]c2=O)cc1	-4	-1	?	2	114*
Cc1ccc(S(=O)(=O)N(CC(=O)O)Cc2ccco2)cc1	-1	·	28*	1	·
Cc1cccc([C@@H]2[C@@H]3C(=O)N(Cc4ccccc4)C(=O)[C@@H]3[C@]3(Cc4ccccc4)C(=O)N(c4ccc(C(F)(F)F)cc4)C(=O)N23)c1	-2	·	102*	-2	1
Cc1ccc(S(=O)(=O)N(C)C[C@@H]2Oc3cc(C4=CCCC4)ccc3S(=O)(=O)N([C@H](C)CO)C[C@H]2C)cc1	3	-14	79*	3	-85
CC(=O)N(C)C[C@H]1Oc2cc(-c3ccncc3)ccc2S(=O)(=O)N([C@H](C)CO)C[C@@H]1C	-3	-1	19	7	6
COc1ccc(CN(C)C[C@@H]2Oc3ccc(NS(=O)(=O)c4c(C)noc4C)cc3C(=O)N([C@H](C)CO)C[C@H]2C)cc1	-3	?	14	-29	·
O=C1C(Nc2ccc(O)cc2)=C/C(=N/S(=O)(=O)c2cccs2)c2ccccc21	-4	·	0	4	·
COCC(=O)Nc1ccc2c(c1)[C@@H]1C[C@H](CC(=O)NCc3ccc(OC)cc3)O[C@@H](CO)[C@@H]1O2	-4	-1	?	6	9
CCC(Sc1nc(C)cc(C)n1)C(=O)Nc1cc(C)on1 (centres undefined)	-2	4	4	-26	·
O=C(CC1CC1)N1CC(=O)N2[C@@H](CO)[C@@H](c3ccc(C#Cc4cccc(F)c4)cc3)[C@@H]2C1	0	-4	29*	-1	·
CN1C(=O)C2(C(C#N)=C(N)N(c3cc(Cl)cc(Cl)c3)C3=C2C(=O)CCC3)c2ccccc21 (centres undefined)	·	30	·	·	·
CC(C)(C)[S@@](=O)N1Cc2cc(C(=O)NC3CCCCC3)nc(-c3cccc(Br)c3)c2[C@H]1CCO	3	·	-3	-29	-26
O=C(O)c1ccc2nc(-c3ccco3)c(-c3ccco3)nc2c1	22*	1	-2	-1	-3
COc1ccc2c3c([nH]c2c1)[C@@H](CO)N(Cc1ccccc1F)CC31CN(C)C1	·	5	-4	·	·
CC(C)NC(=O)N(C)C[C@H]1Oc2ccc(NC(=O)CCN3CCOCC3)cc2C(=O)N([C@@H](C)CO)C[C@H]1C	1	-10	-3	-4	9
COCC(=O)N1C[C@@H]2[C@H](c3ccccc31)[C@@H](CO)N2C(=O)c1ccccc1F	1	6	41*	0	14
COc1ccc(CN(C)C[C@@H]2Oc3ccc(NC(=O)CCC(F)(F)F)cc3C(=O)N([C@H](C)CO)C[C@H]2C)cc1	29*	0	7	-3	0
Cc1cc(Br)cn2c(Cc3ccccc3C(F)(F)F)c(-c3ccco3)nc12	-4	·	0	-1	·
COc1ccc(C(C)(O)c2nc(-c3cccs3)cs2)cc1 (centres undefined)	-1	-10	3	182*	6
C[C@H]1CN([C@@H](C)CO)C(=O)c2cc(-c3ccccc3)cnc2O[C@@H]1CN(C)C(=O)c1ccccn1	-1	-1	-2	-3	3
COc1ccc(S(=O)(=O)N2CCOC2CNC(=O)C(=O)NCc2ccccn2)cc1 (centres undefined)	-3	2	-6	-3	·
CCOC(=O)[C@H](O)[C@@H](O)c1cccc([C@H](O)[C@@H](O)C(=O)OCC)c1	·	0	41*	-15	7
CO[C@H]1CN(C)C(=O)c2cc(NS(C)(=O)=O)ccc2OC[C@@H](C)N(C(=O)c2ccc3c(c2)OCO3)C[C@H]1C	·	2	27*	0	-3
CCn1c2ccccc2c2cc(NC(=O)c3ccccc3[N+](=O)[O-])ccc21	-1	·	32*	-2	·

High-throughput results from PubChem.
